Assay results published in ChEMBL document CHEMBL3351942, “Rexinoids isolated from Sophora tonkinensis with a gene expression profile distinct from the synthetic rexinoid bexarotene” (J Nat Prod, 2014).
Active and inactive are the calls of the source. The calls are words filed in the database; no cut-off is given here.

Experiments:
Assay type in all cases: cell-based
[1] = Activation of LXR in mouse C2C12 cells assessed as induction of LPL mRNA expression at 10 uM after 24 hrs in presence of T0901317 by quantitative RT-PCR analysis
Procedure, shortened: (§1)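 C2C12 myoblasts grown in DMEM/10% FBS, differentiated at confluence in 2% horse serum, medium changed every other day for 5 days; myotubes treated 24 h with or without T0901317 (1 μM). Total RNA, DNase-treated, oligo(dT) RT from 0.5 μg, SYBR green qPCR; normalized to β-actin (delta-delta Ct), fold over vehicle; mean ± SD of four determinants, one of two experiments.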

[2] = Activation of LXR in mouse C2C12 cells assessed as induction of ApoD mRNA expression at 10 uM after 24 hrs by quantitative RT-PCR analysis; procedure, shortened: as §1
[3] = molecular target: T1, Peroxisome proliferator-activated receptor delta (Mus musculus) (UniProt P35396); assay: Activation of PPARdelta in mouse C2C12 cells assessed as induction of ANGPTL4 mRNA expression at 10 uM after 24 hrs in presence of GW501516 by quantitative RT-PCR analysis
T1 sequence (whole entry): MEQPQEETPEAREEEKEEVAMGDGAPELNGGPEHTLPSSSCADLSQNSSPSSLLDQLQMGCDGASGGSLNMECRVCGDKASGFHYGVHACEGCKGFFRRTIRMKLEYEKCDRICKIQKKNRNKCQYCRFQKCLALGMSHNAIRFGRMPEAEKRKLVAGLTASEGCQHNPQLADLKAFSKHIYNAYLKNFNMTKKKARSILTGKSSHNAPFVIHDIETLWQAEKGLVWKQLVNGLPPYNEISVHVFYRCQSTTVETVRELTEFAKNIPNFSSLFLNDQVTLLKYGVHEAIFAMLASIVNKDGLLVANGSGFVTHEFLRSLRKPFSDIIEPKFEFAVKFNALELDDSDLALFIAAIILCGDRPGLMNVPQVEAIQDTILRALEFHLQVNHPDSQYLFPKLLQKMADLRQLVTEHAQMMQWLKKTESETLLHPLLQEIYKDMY
Procedure, shortened: (§2)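 Differentiated C2C12 myotubes (2% horse serum, 5 days) exposed 24 h with or without PPARδ agonist GW501516 (1 μM). mRNA quantified by SYBR green real-time RT-PCR, normalized to β-actin by delta-delta Ct, and expressed as fold induction vs vehicle; means ± SD of four determinants from one of two independent experiments; one-way ANOVA with Bonferroni.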

[4] = Activation of LXR in mouse C2C12 cells assessed as induction of SREBP1 mRNA expression at 10 uM after 24 hrs by quantitative RT-PCR analysis
[5] = molecular target: T1, Peroxisome proliferator-activated receptor delta (Mus musculus); assay: Activation of PPARdelta in mouse C2C12 cells assessed as induction of CPT1A mRNA expression at 10 uM after 24 hrs by quantitative RT-PCR analysis; procedure, shortened: as §2
[6] = Activation of LXR in mouse C2C12 cells assessed as induction of ApoE mRNA expression at 10 uM after 24 hrs by quantitative RT-PCR analysis; procedure, shortened: as §1

- Activity [3]: Active
- Activity [5]: Active
SMILES: CC(C)=CCc1cc([C@@H]2CC(=O)c3ccc(O)c(CC=C(C)C)c3O2)cc2c1OC(C(C)(C)O)C2 (stereo partly specified)
- Activity [1]: Active
- Activity [2]: Active
- Activity [4]: Active
- Activity [6]: Active
